Active and inactive are the calls of the source. The calls are words filed in the database; no cut-off is given here.
Experiments:
Escherichia coli B [1] = assay: Inhibition of Escherichia coli B thymidine kinase using [2-14C]-thymidine as substrate assessed as formation of [14C]-TMP at 0.5 mM after 10 mins by liquid scintillation spectrometric analysis relative to control
Summary of the method: (§1)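 E. coli thymidine kinase (fraction V, purified from frozen cells; 7.2 × 10⁻⁶ units per assay) in Tris-HCl 71 mM, MgCl2 2.85 mM, MnCl2 0.71 mM, ATP 5.7 mM, BSA and [2-14C]thymidine 82 μM with test compound. The mixture was held at 37 °C for 10 min, then boiled. [14C]TMP was resolved by paper electrophoresis (pH 7.6) and scintillation-counted, with the unincubated blank subtracted.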

Escherichia coli B [2] = assay: Inhibition of Escherichia coli B thymidine kinase using [2-14C]-thymidine as substrate assessed as formation of [14C]-TMP at 1 mM after 10 mins by liquid scintillation spectrometric analysis relative to control; summary of the method: as §1
Escherichia coli B [3] = assay: Activation of Escherichia coli B thymidine kinase using [2-14C]-thymidine as substrate assessed as formation of [14C]-TMP at 0.1 mM after 10 mins by liquid scintillation spectrometric analysis relative to control; summary of the method: as §1
Escherichia coli B [4] = assay: Activation of Escherichia coli B thymidine kinase using [2-14C]-thymidine as substrate assessed as formation of [14C]-TMP at 2 mM after 10 mins by liquid scintillation spectrometric analysis relative to control; summary of the method: as §1
Escherichia coli B [5] = assay: Activation of Escherichia coli B thymidine kinase using [2-14C]-thymidine as substrate assessed as formation of [14C]-TMP at 8 mM after 10 mins by liquid scintillation spectrometric analysis relative to control; summary of the method: as §1
Escherichia coli B [6] = assay: Activity of Escherichia coli B thymidine kinase assessed as [14C]-TMP formation at 500 uM after 1 hr by liquid scintillation spectrometric analysis; settings: tested as the 14C-labelled form
Escherichia coli B [7] = assay: Activity of Escherichia coli B thymidine kinase assessed as [14C]-TMP formation at 450 uM after 1 hr by liquid scintillation spectrometric analysis; settings: tested as the 14C-labelled form
Escherichia coli B [8] = assay: Inhibition of Escherichia coli B thymidine kinase using [2-14C]-thymidine as substrate assessed as formation of [14C]-TMP at 2 mM after 10 mins by liquid scintillation spectrometric analysis relative to control; summary of the method: as §1
Escherichia coli B [9] = assay: Inhibition of Escherichia coli B thymidine kinase using [2-14C]-thymidine as substrate assessed as formation of [14C]-TMP at 16 mM after 10 mins by liquid scintillation spectrometric analysis relative to control; summary of the method: as §1
Escherichia coli B [10] = assay: Non-competitive inhibition of Escherichia coli B thymidine kinase using [2-14C]-thymidine as substrate assessed as formation of [14C]-TMP at 16 mM after 10 mins by Lineweaver-Burk double reciprocal plot analysis
Escherichia coli B [11] = assay: Activation of Escherichia coli B thymidine kinase using [2-14C]-thymidine as substrate assessed as formation of [14C]-TMP at 0.5 mM after 10 mins by liquid scintillation spectrometric analysis relative to control; summary of the method: as §1
[12] = Non-competitive inhibition of Escherichia coli B thymidine kinase using [2-14C]-thymidine as substrate assessed as formation of [14C]-TMP after 10 mins by Lineweaver-Burk double reciprocal plot analysis; settings: read-out: I50
Summary of the method: (§2)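 Fraction V E. coli thymidine kinase was assayed with MgATP 5.7 mM and Mg/Mn salts in Tris-HCl at 37 °C for 10 min, reading [14C]TMP after electrophoresis. Four or more thymidine levels (20–160 μM) were used at each of two inhibitor levels plus an inhibitor-free control, all in duplicate. Ki (competitive) or I50 (noncompetitive) came from replots of Lineweaver-Burk slopes against inhibitor concentration, reproducible to ±7%.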

[13] = Competitive inhibition of Escherichia coli B thymidine kinase using [2-14C]-thymidine as substrate assessed as formation of [14C]-TMP after 10 mins by Lineweaver-Burk double reciprocal plot analysis; settings: read-out: Ki(app); summary of the method: as §2
Escherichia coli B [14] = assay: Activity of Escherichia coli B thymidine kinase assessed as [14C]-TMP formation at 775 uM after 1 hr by liquid scintillation spectrometric analysis relative to thymidine; settings: tested as the 14C-labelled form
Escherichia coli B [15] = assay: Inhibition of Escherichia coli B thymidine kinase using [2-14C]-thymidine as substrate assessed as formation of [14C]-TMP at 4 mM after 10 mins by liquid scintillation spectrometric analysis relative to control; summary of the method: as §1
Escherichia coli B [16] = assay: Inhibition of Escherichia coli B thymidine kinase using [2-14C]-thymidine as substrate assessed as formation of [14C]-TMP at 8 mM after 10 mins by liquid scintillation spectrometric analysis relative to control; summary of the method: as §1
Escherichia coli B [17] = assay: Activation of Escherichia coli B thymidine kinase using [2-14C]-thymidine as substrate assessed as formation of [14C]-TMP at 1 mM after 10 mins by liquid scintillation spectrometric analysis relative to control; summary of the method: as §1

## CCn1c(=O)ccn([C@H]2C[C@H](O)[C@@H](CO)O2)c1=O
Escherichia coli B [1]
  inhibition: 12%
Escherichia coli B [2]
  inhibition: 22%

## CC[S+]([O-])C[C@H]1O[C@@H](n2cc(C)c(=O)[nH]c2=O)C[C@@H]1O (stereo partly specified)
Escherichia coli B [3]
  Activity: -5%
Escherichia coli B [4]
  Activity: -4%
Escherichia coli B [5]
  Activity: 22%

## CC(=O)NCC(O)[C@H]1O[C@@H](n2cc(C)c(=O)[nH]c2=O)C[C@@H]1O (stereo partly specified)
Escherichia coli B [6]
  Activity: inactive
Escherichia coli B [7]
  Activity: inactive

## CC(=O)NCCC(=O)Nc1cn([C@H]2C[C@H](O)[C@@H](CO)O2)c(=O)[nH]c1=O
Escherichia coli B [1]
  inhibition: 0%
Escherichia coli B [8]
  inhibition: 0%

## CCOC1N([C@H]2C[C@H](O)[C@@H](CO)O2)C(=O)NC(=O)C1(C)Br (single isomer, unassigned)
Escherichia coli B [8]
  inhibition: 11%
Escherichia coli B [9]
  inhibition: 17%
Escherichia coli B [10]
  inhibition: inactive

## CC(=O)N(C)CCCCN(C)C[C@H]1O[C@@H](n2cc(C)c(=O)[nH]c2=O)C[C@@H]1O
Escherichia coli B [8]
  inhibition: 14%
Escherichia coli B [2]
  inhibition: 14%

## Cc1cn([C@H]2C[C@H](O)[C@@H](CSCCC(=O)O)O2)c(=O)[nH]c1=O
Escherichia coli B [3]
  Activity: 120%
Escherichia coli B [11]
  Activity: 126%
Escherichia coli B [4]
  Activity: 125%
Escherichia coli B [5]
  Activity: 106%

## CC(=O)N(C)CCCCCCN(C)C[C@H]1O[C@@H](n2cc(C)c(=O)[nH]c2=O)C[C@@H]1O
Escherichia coli B [8]
  inhibition: 14%
Escherichia coli B [2]
  inhibition: 14%

## O=c1ccn([C@@H]2O[C@H](CO)[C@@H](O)[C@H]2O)c(=O)[nH]1 [URIDINE]
[12]
  IC50: 47500 µM

## CCCn1c(=O)c(C)cn([C@H]2C[C@H](O)[C@@H](CO)O2)c1=O
Escherichia coli B [1]
  inhibition: 28%
Escherichia coli B [2]
  inhibition: 39%

## O=c1ccn([C@H]2C[C@H](O)[C@@H](CO)O2)c(=O)[nH]1 [DEOXYURIDINE]
[13]
  Ki: 290 µM

## CC(=O)NC[C@H]1O[C@@H](n2cc(C)c(=O)[nH]c2=O)C[C@@H]1O
Escherichia coli B [1]
  inhibition: 0%
Escherichia coli B [2]
  inhibition: 0%

## CC(=O)NCc1cn([C@H]2C[C@H](O)[C@@H](CO)O2)c(=O)[nH]c1=O
Escherichia coli B [14]
  Activity: < 0.021%

## CCNC[C@H]1O[C@@H](n2cc(C)c(=O)[nH]c2=O)C[C@@H]1O
Escherichia coli B [15]
  inhibition: 28%
Escherichia coli B [16]
  inhibition: 36%

## CCC(=O)NCC(O)[C@H]1O[C@@H](n2cc(C)c(=O)[nH]c2=O)C[C@@H]1O (single isomer, unassigned; more polar)
[13]
  Ki: 6600 µM

## Nc1ccn([C@H]2C[C@H](O)[C@@H](CO)O2)c(=O)n1
Escherichia coli B [1]
  inhibition: 0%
Escherichia coli B [8]
  inhibition: 0%

## Nc1cn([C@H]2C[C@H](O)[C@@H](CO)O2)c(=O)[nH]c1=O
[12]
  IC50: 28000 µM

## CCS[C@H]1C[C@H](n2cc(C)c(=O)[nH]c2=O)O[C@@H]1CO
[12]
  IC50: 320 µM

## CCOC1N([C@H]2C[C@H](O)[C@@H](CO)O2)C(=O)NC(=O)C1(C)Br (single isomer, unassigned; less polar)
Escherichia coli B [9]
  inhibition: 0%
Escherichia coli B [10]
  inhibition: inactive

## Cc1cn([C@H]2C[C@H](O)[C@@H](CN)O2)c(=O)[nH]c1=O
[13]
  Ki: 320 µM

## CC(=O)NCC(O)[C@H]1O[C@@H](n2cc(C)c(=O)[nH]c2=O)C[C@@H]1O (stereo in doubt; 4a)
[13]
  Ki: 1250 µM

## Cc1cn([C@H]2C[C@H](O)[C@@H](CSCCO)O2)c(=O)[nH]c1=O
Escherichia coli B [11]
  Activity: 15%
Escherichia coli B [17]
  Activity: 28%
Escherichia coli B [4]
  Activity: 25%

## CC(=O)N[C@H]1C[C@H](n2cc(C)c(=O)[nH]c2=O)O[C@@H]1CO
[12]
  IC50: 6100 µM

## CCCCNC[C@H]1O[C@@H](n2cc(C)c(=O)[nH]c2=O)C[C@@H]1O
Escherichia coli B [1]
  inhibition: 9%
Escherichia coli B [8]
  inhibition: 12%

## CCC(=O)NCC(O)[C@H]1O[C@@H](n2cc(C)c(=O)[nH]c2=O)C[C@@H]1O (single isomer, unassigned; less polar)
[13]
  Ki: 850 µM

## CCCC(=O)NC[C@H]1O[C@@H](n2cc(C)c(=O)[nH]c2=O)C[C@@H]1O
Escherichia coli B [1]
  inhibition: 0%
Escherichia coli B [2]
  inhibition: 0%

## CC(=O)N(C)CCN(C)C[C@H]1O[C@@H](n2cc(C)c(=O)[nH]c2=O)C[C@@H]1O
Escherichia coli B [8]
  inhibition: 0%
Escherichia coli B [2]
  inhibition: 0%

## NCc1cn([C@H]2C[C@H](O)[C@@H](CO)O2)c(=O)[nH]c1=O
Escherichia coli B [1]
  inhibition: 14%
Escherichia coli B [2]
  inhibition: 25%

## CCn1c(=O)c(C)cn([C@H]2C[C@H](O)[C@@H](CO)O2)c1=O
Escherichia coli B [1]
  inhibition: 30%
Escherichia coli B [2]
  inhibition: 44%
[12]
  IC50: 1250 µM

## CCCCCn1c(=O)c(C)cn([C@H]2C[C@H](O)[C@@H](CO)O2)c1=O
Escherichia coli B [1]
  inhibition: 45%
Escherichia coli B [2]
  inhibition: 59%
[12]
  IC50: 650 µM

## CCSC[C@H]1O[C@@H](n2cc(C)c(=O)[nH]c2=O)C[C@@H]1O
Escherichia coli B [3]
  Activity: 70%
Escherichia coli B [11]
  Activity: 63%
Escherichia coli B [4]
  Activity: 46%

## N#Cc1cn([C@H]2C[C@H](O)[C@@H](CO)O2)c(=O)[nH]c1=O
Escherichia coli B [1]
  inhibition: 23%
Escherichia coli B [8]
  inhibition: 40%

## Cc1cn([C@H]2C[C@H](O)[C@@H](C[S+]([O-])CCC(=O)O)O2)c(=O)[nH]c1=O (stereo partly specified)
Escherichia coli B [3]
  Activity: -2%
Escherichia coli B [11]
  Activity: -1%
Escherichia coli B [4]
  Activity: 42%
Escherichia coli B [5]
  Activity: 65%

## CCNc1cn([C@H]2C[C@H](O)[C@@H](CO)O2)c(=O)[nH]c1=O
Escherichia coli B [1]
  inhibition: 0%
Escherichia coli B [8]
  inhibition: 0%

## CCCn1c(=O)ccn([C@H]2C[C@H](O)[C@@H](CO)O2)c1=O
Escherichia coli B [1]
  inhibition: 18%
Escherichia coli B [2]
  inhibition: 35%

## CCCCCCNC[C@H]1O[C@@H](n2cc(C)c(=O)[nH]c2=O)C[C@@H]1O
[13]
  Ki: 2600 µM

## Cc1cn([C@H]2C[C@H](O)[C@@H](CSCCCC(=O)O)O2)c(=O)[nH]c1=O
Escherichia coli B [3]
  Activity: 61%
Escherichia coli B [11]
  Activity: 60%
Escherichia coli B [4]
  Activity: 62%
Escherichia coli B [5]
  Activity: 35%

## CC(=O)NCC(O)[C@H]1O[C@@H](n2cc(C)c(=O)[nH]c2=O)C[C@@H]1O (mixture of isomers)
[13]
  Ki: 2000 µM

## CC(=O)Nc1cn([C@H]2C[C@H](O)[C@@H](CO)O2)c(=O)[nH]c1=O
Escherichia coli B [1]
  inhibition: 15%
Escherichia coli B [8]
  inhibition: 15%

## CCNc1ccn([C@H]2C[C@H](O)[C@@H](CO)O2)c(=O)n1
Escherichia coli B [1]
  inhibition: 0%
Escherichia coli B [8]
  inhibition: 0%

## Cc1cn([C@H]2C[C@H](N)[C@@H](CO)O2)c(=O)[nH]c1=O [3-AMINO- 3-DEOXYTHYMIDINE]
[12]
  IC50: 2750 µM

Source: ChEMBL document CHEMBL3244008, “Design of species- or isozyme-specific enzyme inhibitors. 2. Differences between a bacterial and a mammalian thymidine kinase in the effect of thymidine substituents on affinity for the thymidine site” (J Med Chem, 1979)
